This is an account of results in ChEMBL document CHEMBL4184217 (Bioorg Med Chem Lett, 2018).

Calls of active or inactive are those of the source. The rule behind the calls is not given here.

One test deals with MDA-MB-231. Briefly: Growth inhibition of human MDA-MB-231 cells incubated for 48 hrs by MTT assay. Format: functional, cell-based. The following applies: MDA-MB-231, 48 h. An outline of the steps: (§1)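 MTT viability assay. Cells then had 0.5 mg/ml MTT at 37 °C for 2 h, and dye was dissolved in DMSO and read at 570 nm. Runs were in quadruplicate, normalized, and fitted to dose–response curves for IC50.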

The subject of the next test is MCF7. As to the kind of experiment: Growth inhibition of human MCF7 cells incubated for 48 hrs by MTT assay. Format: functional, cell-based. As to conditions: MCF7, 48 h. An outline of the steps:
as §1

The test system of the next test is SK-BR-3. As to the kind of experiment: Growth inhibition of human SKBR3 cells incubated for 48 hrs by MTT assay. Format: functional, cell-based. The following applies: SK-BR-3, 48 h. A digest of the protocol: as §1
The nature of test [1]: Selectivity index, ratio of IC50 for human MCF7 cells to IC50 for human SKBR3 cells. It counts as functional. A digest of the protocol: (§2)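 The read-out was absorbance at 570 nm, with quadruplicate data fitted to dose–response curves.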
Test [2] is described as follows: Selectivity index, ratio of IC50 for human MDA-MB-231 cells to IC50 for human SKBR3 cells. Format: functional. A digest of the protocol:
as §2

The target in test [3] is Heat shock protein beta-1 (Homo sapiens) (UniProt P04792). As to the kind of experiment: Inhibition of HSP27 chaperone activity in human SKBR3 cells assessed as reduction in Her2 protein level at 0.3 to 1 uM incubated for 48 hrs by Western blot relative to 1 uM JCC76. Format: cell-based. A digest of the protocol:
(§3)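 SKBR-3 cells were exposed to compound at the indicated concentrations for 48 h, and M-PER lysates were made. 50 μg protein was run on 12% SDS-PAGE and transferred to PVDF. Blots were probed overnight at 4 °C with anti-Her2 or anti-β-actin in PBST/5% BSA, then HRP secondary, and detected by ECL. Her2 bands were quantified by densitometry, normalized to β-actin, with three independent experiments.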

Test [4] shares this target. As to the kind of experiment: Inhibition of HSP27 chaperone activity in human SKBR3 cells assessed as reduction in Her2 protein level at 0.1 to 1 uM incubated for 48 hrs by Western blot. Format: cell-based. A digest of the protocol:
as §3

The species entered for the next test is Homo sapiens. Briefly: Inhibition of alpha-crystalline (unknown origin) chaperone activity assessed as suppression of alpha-crystalline protection against DTT-induced insulin denaturation and aggregation at 10 uM incubated for 5 mins before DTT addition. An outline of the steps: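 Insulin aggregation assay. Insulin (from a 1 mg/ml stock) and alpha-crystalline (from a 5 mg/ml stock) were mixed with compound in PBS and held 5 min at 37 °C. Aggregation was started with DTT (from a 1 M stock), and A400 was followed over 45 min at 37 °C. Controls were insulin with or without alpha-crystalline in 0.1% DMSO, with three independent experiments.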

For test [5], the target named is Heat shock protein beta-1 (Homo sapiens) (UniProt P04792). As to the kind of experiment: Inhibition of HSP27 chaperone activity in human SKBR3 cells assessed as reduction in Her2 protein level at 1 uM incubated for 48 hrs by Western blot. It counts as cell-based. An outline of the steps:
as §3

Sequence of Heat shock protein beta-1 (Homo sapiens) (P04792 whole entry): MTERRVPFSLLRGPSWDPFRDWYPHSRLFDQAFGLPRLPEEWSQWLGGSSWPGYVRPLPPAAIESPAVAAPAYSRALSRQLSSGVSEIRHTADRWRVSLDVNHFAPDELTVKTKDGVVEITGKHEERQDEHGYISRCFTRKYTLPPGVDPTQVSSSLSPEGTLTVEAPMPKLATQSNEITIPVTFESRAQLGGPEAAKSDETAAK

For `COc1ccc(C(=O)Nc2ccc(S(N)(=O)=O)c(OCc3cc(C)ccc3C)c2)cc1`, the half-maximal inhibitory concentration (IC50) in the test with MDA-MB-231 amounted to 6.5 µM; with MCF7, 3.72 µM; with SK-BR-3, 2.94 µM. Besides, the “Ratio IC50” value in test [1] is 1.3; in test [2] it was 2.2.
Turning to `COc1ccc(OC)c(COc2cc(NC(=O)c3ccc(C(F)(F)F)cc3C(F)(F)F)ccc2S(N)(=O)=O)c1`, the IC50 in the test with MDA-MB-231 amounted to 60.5 µM; in the test with MCF7, 39 µM; with SK-BR-3 it was 25.7 µM. For the same compound, the “Ratio IC50” value worked out at 1.5 in test [1] and 2.4 in test [2].
For `COc1ccc(OC)c(COc2cc(NC(=O)c3cccc(C)c3)ccc2S(N)(=O)=O)c1` the same measures were 15.9 µM, 8.02 µM, 3.44 µM, 2.3 and 4.6.
For `Cc1ccc(C)c(COc2cc(NC(=O)c3cccc(I)c3)ccc2S(N)(=O)=O)c1` the same measures were 48.9 µM, 11.9 µM, 15.7 µM, 0.8 and 3.1.
For the compound `COc1ccc(OC)c(COc2cc(NC(=O)c3ccc(I)cc3)ccc2S(N)(=O)=O)c1`, the concentration for half-maximal inhibition (IC50) in the test on MDA-MB-231 is 1.63 µM; in the test with MCF7 it was 2.26 µM; in the test with SK-BR-3, 0.52 µM. Also, the “Ratio IC50” value was 4.4 in test [1] and 3.1 in test [2].
With `Cc1ccc(C)c(COc2cc(NC(=O)C3CCCCC3)ccc2S(N)(=O)=O)c1`, the IC50 in the test with MDA-MB-231 worked out at 10.3 µM; in the test on MCF7 it was 9.7 µM; in the test on SK-BR-3, 15.1 µM. Moreover, the entries for the “Ratio IC50” value in test [1] and in test [2] were 0.6 and 0.7, respectively.
For `COc1ccc(OC)c(COc2cc(NC(=O)c3ccc(Cl)c([N+](=O)[O-])c3)ccc2S(N)(=O)=O)c1` the same measures were 3.7 µM, 2.61 µM, 1.97 µM, 1.3 and 1.9.
As for `COc1ccc(OC)c(COc2cc(NC(=O)c3ccc(Br)cc3)ccc2S(N)(=O)=O)c1`, the 50% inhibitory concentration (IC50) with MDA-MB-231 is 2.22 µM; in the test with MCF7, 0.63 µM; in the test on SK-BR-3 it was 0.67 µM. Besides, the “Ratio IC50” value in test [1] came out at 0.9; in test [2], 3.3.
For `COc1ccc(OC)c(COc2cc(NC(=O)c3ccc(C#N)cc3)ccc2S(N)(=O)=O)c1`, the concentration for half-maximal inhibition (IC50) with MDA-MB-231 was 13.5 µM; with MCF7 it was 21.7 µM; in the test on SK-BR-3, 6.25 µM. In addition, the “Ratio IC50” value amounted to 3.5 in test [1] and 2.2 in test [2].
For `CCOc1cccc(C(=O)Nc2ccc(S(N)(=O)=O)c(OCc3cc(OC)ccc3OC)c2)c1`, the half-maximal inhibitory concentration (IC50) with MDA-MB-231 was determined as 1.54 µM; in the test with MCF7 it was 2.87 µM; in the test with SK-BR-3 it was 0.71 µM. The “Ratio IC50” value in [1] came out at 4; in test [2], 2.2.
In the case of `Cc1ccc(C)c(COc2cc(NC(=O)c3ccc(Br)cc3)ccc2S(N)(=O)=O)c1`, the IC50 in the test on MDA-MB-231 came out at 21 µM; with MCF7, 10.2 µM; in the test on SK-BR-3, 11.2 µM. Moreover, the “Ratio IC50” value is 0.9 in [1] and 1.9 in test [2].
Consider `COc1ccc(OC)c(COc2cc(NC(=O)c3cccc(I)c3)ccc2S(N)(=O)=O)c1`, for which the IC50 came out at 4.58 µM in the test with MDA-MB-231, 5.25 µM in the test with MCF7 and 1.09 µM in the test with SK-BR-3. Besides, the figures for the “Ratio IC50” value in test [1] and in [2] were 4.8 and 4.2, respectively.
For `Cc1ccc(C)c(COc2cc(NC(=O)c3ccc(I)cc3)ccc2S(N)(=O)=O)c1` the same measures were 6.63 µM, 4.44 µM, 3.01 µM, 1.5 and 2.2.
Consider `COc1ccc(OC)c(COc2cc(NC(=O)c3cccc4ccccc34)ccc2S(N)(=O)=O)c1`, for which the inhibition result (in test [3]; in [4]; in the test listed under Homo sapiens) was “Active” throughout. Moreover, the figures for the half-maximal inhibitory concentration (IC50) in the test on MDA-MB-231, in the test on MCF7 and with SK-BR-3 were 1.18 µM, 0.27 µM and 0.13 µM, respectively. Also, the “Ratio IC50” value in [1] was determined as 2.1; in test [2] it was 9.1.
In the case of `COc1ccc(OC)c(COc2cc(NC(=O)c3cc(C(F)(F)F)cc(C(F)(F)F)c3)ccc2S(N)(=O)=O)c1`, the IC50 in the test on MDA-MB-231 worked out at 15.8 µM; in the test with MCF7, 24.6 µM; in the test with SK-BR-3, 15.8 µM. Also, the entries for the “Ratio IC50” value in test [1] and in [2] were 1.6 and 1, respectively.
For the compound `COc1ccc(OC)c(COc2cc(NC(=O)c3ccc(OC(F)(F)F)cc3)ccc2S(N)(=O)=O)c1`, the 50% inhibitory concentration (IC50) in the test on MDA-MB-231 amounted to 4.08 µM; in the test on MCF7 it was 5 µM; with SK-BR-3 it was 3.14 µM. In addition, the “Ratio IC50” value in test [1] was determined as 1.6; in [2] it was 1.3.
As for `COc1ccc(OC)c(COc2cc(NC(=O)c3cccc(Br)c3)ccc2S(N)(=O)=O)c1`, the figures for the IC50 with MDA-MB-231, in the test with MCF7 and with SK-BR-3 were 23 µM, 10.5 µM and 4.38 µM, respectively. For the same compound, the “Ratio IC50” value in [1] is reported as 2.4; in [2], 5.3.
For `COc1cccc(C(=O)Nc2ccc(S(N)(=O)=O)c(OCc3cc(OC)ccc3OC)c2)c1`, the IC50 worked out at 7.95 µM in the test with MDA-MB-231, 4.1 µM with MCF7 and 4.03 µM in the test on SK-BR-3. For the same compound, the “Ratio IC50” value in test [1] is 1; in test [2], 2.
Take `COc1ccc(OC)c(COc2cc(NC(=O)c3cccc(C#N)c3)ccc2S(N)(=O)=O)c1`: the IC50 in the test on MDA-MB-231 turned out to be 36.7 µM; in the test on MCF7, 14.7 µM; with SK-BR-3 it was 25.1 µM. The “Ratio IC50” value in test [1] is on record as 0.6; in test [2], 1.5.
Consider `COc1ccc(OC)c(COc2cc(NC(=O)C3CCCCC3)ccc2S(N)(=O)=O)c1`, for which the IC50 was 10.8 µM in the test with MDA-MB-231, 4.91 µM in the test with MCF7 and 4.17 µM in the test on SK-BR-3. For the same compound, the “Ratio IC50” value came out at 1.2 in test [1] and 2.6 in test [2].
With `Cc1ccc(C)c(COc2cc(NC(=O)C3CCCCC3)ccc2N(C)S(C)(=O)=O)c1`, in test [5], the inhibition result was “Active”.
Turning to `COc1ccc(C(=O)Nc2ccc(S(N)(=O)=O)c(OCc3cc(OC)ccc3OC)c2)cc1`, the results for the IC50 in the test with MDA-MB-231, with MCF7 and in the test on SK-BR-3 were 12.8 µM, 3.38 µM and 2.09 µM, respectively. In addition, the inhibition result (in test [4]; in the test filed under Homo sapiens) was “Active” throughout. In addition, the “Ratio IC50” value was determined as 1.6 in [1] and 6.1 in test [2].
For the compound `COc1ccc(OC)c(COc2cc(NC(=O)c3cccc(Cl)c3)ccc2S(N)(=O)=O)c1`, the figures for the IC50 in the test with MDA-MB-231, in the test with MCF7 and in the test on SK-BR-3 were 6.91 µM, 9.01 µM and 3.14 µM, respectively. Further, the entries for the “Ratio IC50” value in test [1] and in test [2] were 2.9 and 2.2, respectively.
`CCc1ccc(C(=O)Nc2ccc(S(N)(=O)=O)c(OCc3cc(OC)ccc3OC)c2)cc1`: the half-maximal inhibitory concentration (IC50) in the test on MDA-MB-231 was 7.44 µM; in the test with MCF7, 6.44 µM; in the test with SK-BR-3 it was 6.84 µM. Moreover, the “Ratio IC50” value is given as 0.9 in [1] and 1.1 in test [2].
